Screening data deposited in PubChem by several laboratories.
Most compounds without a hit are left out; they make up all but 2.2% or so of the library.
GRK2 inh = compounds blocking aptamer binding on GRK2 – biochemical, human GRK2, bead flow cytometry, HTS, primary screen | inhibition of aptamer binding, % at 10 µM | FAM-aptamer displacement from GRK2 | Beta-adrenergic receptor kinase 1 (Homo sapiens), P25098 | actives 0.59% (n = 330,000) | AID 488847, 2010;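 active = inhibition of aptamer binding above 40%, roughly 3 SD of noise, on plates passing a quality check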;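 note: median bead fluorescence of bound FAM aptamer so fluorescent compounds give negative values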
HCV NS3 hel inh = inhibitors of HCV NS3 helicase, primary screen, biochemical, Cy5 molecular beacon fluorescence; AID 1800, 2009; actives 0.56% (n = 290,000); NS3 helicase DNA unwinding; Hepatitis C virus NS3 helicase; inhibition, % at 10.9 µM;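 active = inhibition above the mean of all tested compounds plus 3 SD, set per campaign, cut at about 35% in these data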;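 note: 0% = DMSO wells and 100% = thioflavine S control wells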
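assay system = NS3 helicase fragment of HCV | buffer or medium = MOPS pH 6.5, MgCl2, DTT, Tween20, BSA | timing = 60 min unwinding reaction at 25 °C after ATP addition | signal = Cy5 beacon fluorescence read at start and 1 h | read-out basis = % inhibition of unwinding | control set = low DMSO, high thioflavine S at 110 µM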
HCV core dimer = inhibitors of HCV core protein dimerization, primary screen, biochemical, TR-FRET, high-throughput; TR-FRET GST/Flag-core106 dimerization, 1536-well; inhibition, % at 5 µM; actives 0.33% (n = 300,000); AID 1899, 2009;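 active = inhibition above the mean of all tested compounds plus 3 SD, set per screening campaign, cut at about 45% in these data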
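Assay system: tagged HCV core106 pair (GST and Flag); medium: KF-containing HEPES buffer, pH 7.45, DTT, CHAPS, BSA; also added: Eu donor and XL665 acceptor anti-tag antibodies; dosing: 5 µM single dose; timing: compound-protein-antibody incubation 4 h at 22.5 °C; signal: TR-FRET 671 and 617 nm emission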
DAGLB inhibitor = DAGLB lipase inhibitors, primary screen, biochemical, fluorescence, HTS. Diacylglycerol lipase-beta (Homo sapiens), Q8NCG7. inhibition, % at 5.17 µM. actives 0.059% (n = 340,000). HEK293T DAGLB membrane lysate, EnzChek fluorogenic substrate. AID 504411, 2011; in the data active = inhibition above about 34%;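 note: 0% = enzyme with vehicle and 100% = wells lacking enzyme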
DNA FID counter = compounds displacing fluorescent DNA intercalator, primary screen, artefact control for HCV NS3 helicase inhibitor project, biochemical, FID fluorescence; DNA fluorescent intercalator displacement; actives 0.17% (n = 290,000); inhibition, % at 7.9 µM; in the data active = inhibition above about 37%;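 note: 0% = vehicle and 100% = reference compound; higher means more ethidium bromide displaced from hairpin DNA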
GPR7 antagonist = GPR7 receptor antagonists, primary screen, cell-based, fluorescence, single concentration; Neuropeptides B/W receptor type 1 (Homo sapiens), P48145; GPR7-expressing cells, fluorescence antagonist assay; AID 1861, 2009; actives 1.1% (n = 290,000); inhibition, % at 4.4 µM; in the data active = inhibition above about 16%, passing the limit was not always enough;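 note: cells stimulated with the agonist NPW; 0% = agonist with vehicle and 100% = vehicle without agonist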
Target sequence (P48145 whole entry, looked up): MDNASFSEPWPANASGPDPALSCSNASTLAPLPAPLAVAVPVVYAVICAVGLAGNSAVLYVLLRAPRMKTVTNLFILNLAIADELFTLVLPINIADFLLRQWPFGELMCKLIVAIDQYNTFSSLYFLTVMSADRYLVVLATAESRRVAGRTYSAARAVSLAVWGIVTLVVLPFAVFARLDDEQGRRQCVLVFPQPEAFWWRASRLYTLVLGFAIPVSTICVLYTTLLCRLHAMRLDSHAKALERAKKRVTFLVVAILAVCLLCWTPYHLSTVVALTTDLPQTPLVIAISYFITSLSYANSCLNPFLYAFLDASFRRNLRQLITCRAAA
GPR7 antag cf = GPR7 receptor antagonists, confirmation, cell-based, fluorescence, single concentration | shares compounds with GPR7 antagonist | GPR7-expressing cells, calcium fluorescence antagonist mode | inhibition, % at 4.4 µM | actives 52% (n = 2,400) | AID 1952, 2009; in the data active = inhibition above about 24%;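 note: stimulated with the GPR7 agonist NPW; 0% = agonist plus vehicle and 100% = vehicle alone without agonist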
MCHR1 antagonist = MCHR1 antagonists in cells, counter-screen for GPR7 antagonist project, cell-based, fluorescence, human. shares compounds with GPR7 antagonist. MCHR1-expressing cells, fluorescence antagonist assay. inhibition, % at 4.4 µM. actives 62% (n = 2,400); in the data active = inhibition above about 22%;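 note: 0% = vehicle with agonist and 100% = vehicle without agonist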
The depositor's hits bear a star; / = no result shown.

SMILES	GRK2 inh	HCV NS3 hel inh	HCV core dimer	DAGLB inhibitor	DNA FID counter	GPR7 antagonist	GPR7 antag cf	MCHR1 antagonist
CC1CCN(C(=O)COC(=O)/C=C/c2ccc(Br)o2)CC1	0	/	/	1	/	/	/	/
CCc1ccc(NC(=O)C(CC)c2ccccc2)cc1 (centres undefined)	0	-9	-1	-11	-9	31*	58*	60*
CCN(CC)CCn1c(=N)n(CCOc2ccccc2)c2ccccc21	1	-15	0	1	20	16	/	/
CCOc1ccc(NC(=O)c2ccc3c(=O)n(-c4ccc(OC)cc4OC)c(=S)[nH]c3c2)cc1	4	6	0	0	-30	24*	44*	65*
Clc1ccc(CSCCc2ccncc2)cc1	0	0	-1	-8	-7	23*	9	26*
Cc1cc(C)c(OCC(=O)Nc2ccccc2N2CCOCC2)c(C)c1	1	-13	4	-9	-24	26*	59*	70*
Cc1cc(C)cc(NC(=O)Nc2ccc(-n3ccc(C(F)(F)F)n3)cc2)c1	0	0	-4	-7	-9	9	/	/
CCOC(=O)c1c(S(=O)(=O)N2CCCCC2C)c(C)n(C)c1C (centres undefined)	1	2	6	1	-18	-13	/	/
Cc1ncoc1C(=O)N1CCc2c([nH]c3ccccc23)C1c1ccccc1F (centres undefined)	0	-4	0	-1	-19	17	/	/
CCC(=O)N/C(=N/c1nc(C)cc(C)n1)Nc1ccc(OC)cc1	3	2	-1	-2	-10	35*	-4	17
C/C(=N\Nc1ccccc1)c1cc2ccccc2oc1=O	0	2	1	-2	-4	-7	/	/
CCC1(c2ccc(C)cc2)NC(=O)N(C(C)C(=O)Nc2ccc(N3CCOCC3)cc2)C1=O (centres undefined)	2	/	/	-7	/	/	/	/
Cc1ccc(S(=O)(=O)N(C)c2ccc(OCC(=O)Nc3nc(-c4ccccc4)cs3)cc2)cc1	0	5	30	-5	-5	-1	/	/
COc1ccc(NC(=O)C2CCCN2S(=O)(=O)c2cccs2)c([N+](=O)[O-])c1 (centres undefined)	1	/	-5	2	/	/	/	/
Cc1nc2ccc(NC(=O)N3CCCCC3)cc2nc1C	3	-9	-2	-2	-13	-16	/	/
COC(=O)C(NC(=O)c1ccccc1Cl)(Nc1ncc(S(=O)(=O)c2ccc([N+](=O)[O-])cc2)s1)C(F)(F)F (centres undefined)	0	0	14	4	-4	34*	56*	43*
CCN(CC(=O)NC(C)(C)C)Cc1cc(=O)n2c(-c3ccccc3)csc2n1	0	19	20	1	-38	-10	/	/
CN(C)Cc1c(C(=O)N/N=C/c2ccccc2OCc2c(F)cccc2Cl)nnn1-c1nonc1N	0	-26	23	2	-12	35*	34*	66*
CC(C)(C)c1ccc(/C=N/Nc2ccc(C(=O)O)cc2)cc1	0	32	0	5	-5	-12	/	/
Cc1noc(C)c1CSc1nc2ccccc2n1CCc1ccccc1	1	-14	0	-5	-23	26*	-3	10
O=S(=O)(NCCCSc1ccccc1)c1ccccc1F	1	-9	0	-4	-18	25*	-4	6
CC(C)=C1C2C=CC1C1C(=O)N(c3ccc4c(c3)OCO4)C(=O)C21 (centres undefined)	0	4	1	-7	-5	-7	/	/
COC(C(=O)Nc1ccc(S(=O)(=O)Nc2ccc(F)cc2)cc1)c1ccccc1 (centres undefined)	/	-10	10	-4	-15	22*	51*	39*
CC(NC1CCCC1)c1ccccc1 (centres undefined)	12	-4	-6	-2	0	-5	/	/
CCc1ccc(NC(=O)C/C(C)=N/NC(=O)COc2ccc(C)cc2Br)cc1	0	22	-1	-2	-19	42*	-4	-9
SMILES	GRK2 inh	HCV NS3 hel inh	HCV core dimer	DAGLB inhibitor	DNA FID counter	GPR7 antagonist	GPR7 antag cf	MCHR1 antagonist
O=C(Nc1ccc2snnc2c1)Nc1cccc2ccccc12	0	-12	-1	2	-1	36*	40*	77*
COc1ccccc1CNC(=O)CSc1nc(-c2ccccc2)cn1N	4	-7	-7	-3	-17	27*	-10	8
CC1(C2CCC3C4CCC5CC6(CCC5(C)C4C(=O)CC32C)OCCO6)OCCO1 (centres undefined)	/	/	/	-5	/	/	/	/
Cc1cc(NC(=O)c2cccc(S(=O)(=O)Nc3cccc(C(=O)O)c3)c2)no1	2	18	6	1	-42	-14	/	/
S=C(NCCc1cccc(Cl)c1)NCc1ccccc1	0	-11	/	-10	-10	23*	14	20
CC1=C(C(=O)N(C)C)CC(CC(=O)NC2CCCCC2)C(=O)N1Cc1ccccc1 (centres undefined)	/	/	/	-1	/	/	/	/
CCOc1ccc(S(=O)(=O)N2CCN(Cc3ccccc3)CC2)cc1	0	-6	5	-6	-16	28*	20	28*
CCC1CCCCN1S(=O)(=O)c1ccc(NC(=O)c2nc(S(C)(=O)=O)ncc2Cl)cc1 (centres undefined)	0	-30	13	1	-32	74*	90*	101*
O=S(=O)(NCc1ccccc1)c1ccc2c(c1)OCCO2	0	-2	-1	-1	-2	-8	/	/
CC12CCC(c3nnc(SCc4ccc(Cl)cc4)nc31)C2(C)C (centres undefined)	4	-3	6	-12	-10	-12	/	/
O=C1[C@H]2[C@@H](/C=C/c3ccccc3)N3C(=O)CN(CCO)C(=O)[C@@]3(Cc3ccccc3)[C@H]2C(=O)N1c1ccccc1	2	20	-13	-2	-20	-6	/	/
N#C/C(=C\c1ccc(OCC(N)=O)cc1)c1ccccc1	1	-7	-11	-1	-13	-8	/	/
